Screens from PubChem.
An excerpt weighted towards active compounds, which were near 0.63% of everything screened.
TRPN1 ag: zebrafish TRPN1 channel agonists, primary screen, cell-based, HEK293, calcium fluorescence. HEK293 zebrafish TRPN1-YFP, Fluo-8 calcium fluorescence; 100% = response to 87 µM carbachol. transient receptor potential cation channel N1 (TRPN1/NompC), Danio rerio. 220,000 tested, 0.18% active. activation, % at 3 µM;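 active = activation above its plate's cutoff, the mean activation of test wells on that plate plus 3 SD, cut at about 19% in these data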
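Assay system: Zebrafish TRPN1-YFP in HEK293 cells | Incubation: Dye loading 1 h at 37 °C, then 30 min room temperature | Measured by: Kinetic Fluo-8 fluorescence, ex 470-495, em 515-575 nm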
TRPML3 agonist: human TRPML3 channel agonists, primary screen, cell-based, HEK293 TRPML3-YFP, Fluo-8 calcium fluorescence, 3 µM; 100% = the carbachol control signal; activation, % at 3 µM; 220,000 tested, 0.29% active; AID 1448, 2008;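 active = activation above its plate's cutoff, the mean activation of the plate's test wells plus 3 SD, cut at about 12% in these data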
Target sequence (Q8TDD5 whole entry, looked up): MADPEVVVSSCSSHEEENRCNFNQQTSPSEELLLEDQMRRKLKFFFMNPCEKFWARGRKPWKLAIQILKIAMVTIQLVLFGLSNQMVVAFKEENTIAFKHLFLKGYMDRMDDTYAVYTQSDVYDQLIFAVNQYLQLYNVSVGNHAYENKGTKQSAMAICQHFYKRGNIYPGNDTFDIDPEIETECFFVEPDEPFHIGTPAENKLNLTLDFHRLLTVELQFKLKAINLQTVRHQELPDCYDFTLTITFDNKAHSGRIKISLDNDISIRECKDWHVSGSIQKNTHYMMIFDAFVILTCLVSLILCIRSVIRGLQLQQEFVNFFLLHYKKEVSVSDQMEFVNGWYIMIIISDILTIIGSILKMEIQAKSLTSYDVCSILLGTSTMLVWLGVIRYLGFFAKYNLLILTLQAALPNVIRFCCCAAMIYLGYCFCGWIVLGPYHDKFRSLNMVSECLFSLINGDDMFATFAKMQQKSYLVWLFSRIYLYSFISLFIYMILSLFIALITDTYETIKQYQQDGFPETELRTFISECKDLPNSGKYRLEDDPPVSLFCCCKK
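Test system: HEK293 cells stably carrying human TRPML3-YFP; Doses: single dose, 3 µM final nominal compound, 0.3% DMSO final; Schedule: dye loading 1 h 37 °C then 30 min ambient, 125 s read; Technique: Fluo-8 calcium fluorescence; Benchmarks: high control carbachol 87 µM, low control DMSO.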
IDE cell inh: human IDE inhibitors in live cells, primary screen, fluorescence polarization, HEK cells, FAbetaB substrate; inhibition, % at 5.59 µM; Insulin-degrading enzyme (Homo sapiens), P14735; AID 434962, 2010; 320,000 tested, 0.41% active; FAbetaB cleavage;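 active = percent inhibition above the average of all tested compounds plus 3 SD, set per screening campaign, cut at about 16% in these data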;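 note: IDE supplied by intact live HEK cells; FP after avidin binding of uncleaved biotin substrate so inhibition keeps polarization high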
IDE cell activ: human IDE activators in live cells, primary screen, fluorescence polarization, HEK cells, FAbeta-B substrate. FAbeta-B cleavage; 0% vehicle, 100% cell-free pure enzyme wells. activation, % at 5.96 µM. 340,000 tested, 0.073% active;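 active = activation above the mean of all tested compounds plus 3 SD, set per screening campaign, cut at about 17% in these data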
Numbers stand for hits; i = inactive; nt = no result shown.

SMILES	TRPN1 ag	TRPML3 agonist	IDE cell inh	IDE cell activ
Cc1cccc(OCC(=O)NCC(=O)N/N=C/c2cc(Br)cc(Br)c2O)c1	nt	nt	i	i
Cc1cc(Oc2ccc(C#N)cc2)nc(N2CCOCC2)n1	i	i	i	28
O=C(Nc1nnc(-c2cccs2)o1)c1cccc(C(F)(F)F)c1	21	i	i	i
CCCCN(C(=O)CNC(=O)c1ccco1)C(C(=O)NC1CCCCC1)c1cccnc1 (configuration not stated)	nt	nt	i	i
CSCCC(NC(=O)c1ccco1)C(=O)OC(C)C(=O)NC(=O)NC1CCCCC1 (configuration not stated)	121	62	i	i
CCOC(=O)c1sc(N/N=C/c2ccc(N(C)C)cc2)nc1C	nt	nt	i	i
C#CCOCCOCCOCCNc1nc(N2CCN(C(=O)CCCCCCCCCCNC(=O)[C@H](CCCCN)n3cc(C)nn3)CC2)nc(N2CCN(C(=O)CCCCCCCCCCNC(=O)[C@H](CCCN=C(N)N)n3cc(C[C@@H](C)CC)nn3)CC2)n1	nt	nt	i	nt
Cc1cc(Cl)ccc1OC(C)C(=O)Nc1ccccc1N1CCOCC1 (configuration not stated)	46	177	i	i
COc1ccc(COc2cccc3ccc(C)nc23)cc1F	nt	nt	i	i
N#C/C(=C\c1ccc(N2CCOCC2)o1)c1ccccc1	i	i	i	i
O=C(CSCc1ccc(Cl)cc1)Nc1cc([N+](=O)[O-])ccc1O	25	18	i	i
CC(CC(=O)O)CC(=O)Nc1cc([N+](=O)[O-])ccc1O (configuration not stated)	i	i	i	i
CC(Oc1ccc(Cl)cc1)C(=O)Nc1ccccc1N1CCOCC1 (configuration not stated)	nt	nt	i	i
CCOC(=O)c1c(C)n(C)c2ccc(OCC(O)CNC(CC)CO)cc12 (configuration not stated)	i	i	i	i
CN(C)Cc1ccc(CNC(=O)COc2ccc3ccccc3c2)cc1	nt	nt	i	i
COc1ccc(S(=O)(=O)Nc2ccc(F)cc2)cc1N(C)S(=O)(=O)c1ccc(Cl)cc1	i	i	i	i
CCCCn1nc2cc(C(=O)NCCCCc3ccccc3)ccc2c1OCC	i	i	i	21
CCN(CC(=O)Nc1c(F)cccc1F)C(=O)c1cccc(-n2cnnn2)c1	nt	nt	nt	i
C=CCn1c(SCC(=O)N(CC)C2CCS(=O)(=O)C2)nc2scc(-c3ccccc3)c2c1=O (configuration not stated)	nt	nt	nt	i
CC(C)(C)C(=O)NC(=S)NNC(=O)c1ccc(-c2ccccc2)cc1	197	117	i	i
CNc1ncnc2sc(-c3ccccc3)cc12	i	i	i	i
S=C(NCCCc1ccccc1)Nc1ccccc1Cl	145	i	i	i
Cc1ccc(C(=O)C2=C(O)C(=O)N(CC3CCCO3)C2c2ccccc2F)o1 (configuration not stated)	nt	nt	i	i
CC1CC(=O)c2c(cc3c(-c4c(O)cc(O)c5c(O)c6c(cc45)OC(C)CC6=O)c(O)cc(O)c3c2O)O1 (configuration not stated)	i	i	i	25
Cc1cc2nc3c(=O)n(CCc4ccccc4)c(=O)[nH]c3nc2cc1N	51	i	i	i
SMILES	TRPN1 ag	TRPML3 agonist	IDE cell inh	IDE cell activ
Cc1cc(C)nc(/N=C(\N)Nc2ccc(SC(F)F)cc2)n1	36	17	i	i
Cc1cccc(N2CCN(C(=S)Nc3ccc4nc(N5CCN(C)CC5)cc(C)c4c3)CC2C)c1 (configuration not stated)	i	i	i	30
COc1ccc(C2C=C(c3ccc(Br)s3)Nc3ncnn32)cc1OC (configuration not stated)	i	i	39	nt
CCCCc1cc(O)c(CCCC)c(O)c1	52	36	i	i
O=C(Nc1cc(S(=O)(=O)N2CCOCC2)ccc1N1CCOCC1)c1ccccc1F	nt	nt	i	20
C#CCOCCOCCOCCNc1nc(N2CCN(C(=O)CCCCCCCCCCNC(=O)[C@H]([C@@H](C)CC)n3cc(CCCCN=C(N)N)nn3)CC2)nc(N2CCN(C(=O)CCCCCCCCCCNC(=O)[C@@H]([C@H](C)O)n3cc(C)nn3)CC2)n1	nt	nt	i	51
CC(=O)Oc1c(C)cc(Cl)cc1C(=O)Nc1ccc([N+](=O)[O-])cc1Cl	26	i	i	i
CCCc1cc(=O)[nH]c(SCC)n1	i	i	i	i
S=c1[nH]cnc2sc(-c3ccccc3)cc12	i	i	19	i
CC1CC(C)CN(CC(=O)NCCc2ccc(S(N)(=O)=O)cc2)C1 (configuration not stated)	i	i	i	i
CN1C(=O)/C(=C/c2ccc(OCc3ccc(F)cc3)cc2)N(C)C1=S	nt	nt	i	i
OCCN(CCO)c1cc2c3ccccc3ccc2c2ccccc12	nt	nt	nt	i
COc1ccccc1CNC(=O)C(=O)NCCC1CCCCN1S(=O)(=O)c1ccc(C)cc1 (configuration not stated)	nt	nt	i	i
CN(C)c1ccc(/C=C/C(O)=C2/C(=O)N(C)C3(C)CC2c2ccccc2O3)cc1 (configuration not stated)	i	i	42	nt
S=C(NCCCN1CCOCC1)N1CCN(c2nc(-c3ccc(Cl)cc3)cs2)CC1	i	i	23	i
Cc1ccc2nc3c(cc(C(=O)NC4CCS(=O)(=O)C4)n3Cc3ccccc3)c(=O)n2c1 (configuration not stated)	nt	nt	i	i
O=c1cc[nH]c2cc(Cl)ccc12	i	i	i	i
Cc1c(CN2CCC(CO)(CCOc3ccccc3)CC2)[nH]c2c(Cl)cccc12	i	i	i	28
CC(=Nc1ccc(C)cc1C)c1sc2ccccc2c1O	i	i	i	i
C#CCOCCOCCOCCNc1nc(N2CCN(C(=O)CCCCCCCCCCNC(=O)Cn3cc(CCCCCN)nn3)CC2)nc(N2CCN(C(=O)CCCCCCCCCCNC(=O)[C@@H]([C@H](C)O)n3cc(C)nn3)CC2)n1	nt	nt	i	25
O=C(Nc1cccc(-n2cnnn2)c1)c1cc(Cl)nc(Cl)c1	nt	nt	i	i
O=C(O)CCC(=O)N1N=C(c2ccccc2)CC1c1ccc2c(c1)OCO2 (configuration not stated)	nt	nt	nt	i
O=[N+]([O-])/C=C/c1cn(Cc2ccccc2)c2ccccc12	i	i	i	i
Cc1cc(C)c(S(=O)(=O)c2ccccc2C(C)C)c(=O)[nH]1	nt	nt	nt	i
Cc1nc2ccccc2c(=O)n1CCc1ccccc1	nt	nt	i	i
CC(C)S(=O)(=O)N1CCN(c2ccnc3cc(Cl)ccc23)CC1	i	i	23	nt
